Measurements taken from ChEMBL document CHEMBL5338714, “Design, synthesis and biological evaluation of biphenyl-benzamides as potent FtsZ inhibitors” (Eur J Med Chem, 2022).
In brackets after ≈: the same amount, converted by molar mass. Activity calls are given as the source filed them. No cut-off for these calls is given here.

What was measured:
[1] = test system: Staphylococcus aureus; test: Antibacterial activity against Staphylococcus aureus ATCC25923 assessed as bacterial growth inhibition incubated for 18 hrs by CLSI based broth microdilution method; assay type: functional
Method in brief: (§1)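 CLSI broth microdilution. Log-phase bacteria in Mueller Hinton broth added to 2-fold serial dilutions spanning 128 to 0.25 or 2 to 0.004 µg/mL. Incubated aerobically for 18 h at 37 °C, then OD600 read. MIC is the lowest concentration giving ≥90% growth inhibition; three independent assays.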

[2] = test system: Staphylococcus aureus; test: Antibacterial activity against ampicillin-resistant Staphylococcus aureus 669 assessed as bacterial growth inhibition incubated for 18 hrs by CLSI based broth microdilution method; assay type: functional
Method in brief: (§2)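 Broth microdilution to CLSI guidelines. Log-phase bacteria grown in Mueller Hinton broth, diluted, then exposed to 2-fold serial dilutions of compound (128 to 0.25 µg/mL or 2 to 0.004 µg/mL). Incubated aerobically 18 h at 37 °C. Growth read as OD600. MIC = lowest concentration giving ≥90% growth inhibition. Three independent assays.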

[3] = test system: Escherichia coli; test: Antibacterial activity against Escherichia coli 25922 assessed as bacterial growth inhibition incubated for 18 hrs by CLSI based broth microdilution method; assay type: functional; method in brief: as §1
[4] = test system: Klebsiella pneumoniae; test: Antibacterial activity against Klebsiella pneumoniae 14578 assessed as bacterial growth inhibition incubated for 18 hrs by CLSI based broth microdilution method; assay type: functional; method in brief: as §2
[5] = Cytotoxicity against African green monkey Vero cells assessed as reduction in cell viability incubated for 72 hrs by alamar blue staining based assay; assay type: toxicity; conditions: chlorocebus sabaeus
Method in brief: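 Vero cells seeded at about 2 × 10^3 per well, 37 °C, 5% CO2. Compound added after 24 h and incubated 72 h. AlamarBlue (1:10 v/v) then added for 3 h in the dark, read at Ex/Em 560/590 nm. CC50 is the lowest concentration causing 50% loss of viability.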

[6] = test system: Staphylococcus aureus; test: Antibacterial activity against Staphylococcus aureus ATCC25923 assessed as bacterial growth inhibition at 1 to 8 times MIC measured after 12 hrs by time kill curve assay relative to control; assay type: functional
Method in brief: (§3)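 Time-kill: log-phase cultures diluted to about 10^6 CFU/mL in MHB with compound at 1×, 2×, 4× or 8× MIC (vancomycin at 2× MIC), shaken at 37 °C. Samples taken at 3, 6, 12 and 24 h, serially diluted and plated on LB agar. Colonies counted after 24 h at 37 °C; detection limit 10^3 CFU/mL.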

[7] = test system: Bacillus subtilis; test: Antibacterial activity against Bacillus subtilis ATCC9372 assessed as reduction in bacterial count at 2 times MIC measured for 3 hrs by time kill curve assay; assay type: functional, organism-based; method in brief: as §3
[8] = test system: Bacillus subtilis; test: Induction of morphological changes in Bacillus subtilis ATCC9372 assessed as increase in cell length at MIC incubated for 3 hrs by microscopic analysis (reference value: 10 um); assay type: functional
[9] = Metabolic stability in rat liver microsomes assessed as compound remaining preincubated for 5 mins followed by NADPH addition measured after 5 mins by LC/MS analysis; assay type: ADME, Microsome; conditions: time 10 min, read-out: Stability
Method in brief: (§4)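 Liver microsomes (final protein 0.75 mg/mL) with compound in 100 mM phosphate buffer pH 7.4, preincubated 5 min at 37 °C. Reaction started with NADPH regeneration system, stopped at 5, 15, 30 and 45 min with acetonitrile containing internal standard. Percent remaining measured by LC/MS, with ketanserin as reference; variation given as RSD of area ratio.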

[10] = Metabolic stability in human liver microsomes assessed as compound remaining preincubated for 5 mins followed by NADPH addition measured after 5 mins by LC/MS analysis; assay type: ADME, Microsome; conditions: time 10 min, read-out: Stability; method in brief: as §4
[11] = Metabolic stability in human liver microsomes assessed as compound remaining preincubated for 5 mins followed by NADPH addition measured after 45 mins by LC/MS analysis; assay type: ADME, Microsome; conditions: time 50 min, read-out: Stability; method in brief: as §4
[12] = Metabolic stability in mouse liver microsomes assessed as compound remaining preincubated for 5 mins followed by NADPH addition measured immediately by LC/MS analysis; assay type: ADME, Microsome; conditions: read-out: Stability
[13] = Metabolic stability in mouse liver microsomes assessed as compound remaining preincubated for 5 mins followed by NADPH addition measured after 15 mins by LC/MS analysis; assay type: ADME, Microsome; conditions: time 20 min, read-out: Stability; method in brief: as §4
[14] = Metabolic stability in mouse liver microsomes assessed as compound remaining preincubated for 5 mins followed by NADPH addition measured after 30 mins by LC/MS analysis; assay type: ADME, Microsome; conditions: time 35 min, read-out: Stability; method in brief: as §4
[15] = Metabolic stability in mouse liver microsomes assessed as compound remaining preincubated for 5 mins followed by NADPH addition measured after 45 mins by LC/MS analysis; assay type: ADME, Microsome; conditions: time 50 min, read-out: Stability; method in brief: as §4
[16] = AUC (0 to t) in ICR mouse at 1 mg/kg, iv measured for 0.08 to 24 hrs by LC-MS/MS analysis; assay type: ADME, organism-based; set-up: time 0.08-24 hrs, dose 1 mg/kg, route iv; conditions: in vivo
Method in brief: (§5)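 Male ICR mice, single intravenous dose formulated in 5% DMSO, 4% ethanol, 5% Cremophor EL, 86% water. Blood sampled at 5, 15, 30 min, 1, 2, 4, 8 and 24 h; plasma stored at -20 °C. Compound quantified by LC-MS/MS, with parameters from non-compartmental analysis.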

[17] = AUC (0 to infinity) in ICR mouse at 1 mg/kg, iv measured for 0.08 to 24 hrs by LC-MS/MS analysis; assay type: ADME, organism-based; set-up: dose 1 mg/kg, time upper 24 hrs, time lower 0.08 hrs, route iv; conditions: in vivo; method in brief: as §5
[18] = Half life in ICR mouse at 5 mg/kg, po measured for 0.25 to 24 hrs by LC-MS/MS analysis; assay type: ADME, organism-based; conditions: in vivo, time 0.25-24 hrs
Method in brief: (§6)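 Male ICR mice dosed orally with a solution of 5% DMSO, 4% ethanol, 5% Cremophor EL and 86% water. Blood collected at 15, 30 min, 1, 2, 4, 6, 8 and 24 h; plasma stored at -20 °C. Plasma levels measured by LC-MS/MS; parameters by non-compartmental analysis, with bioavailability relative to the 1 mg/kg iv dose.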

[19] = Cmax in ICR mouse at 5 mg/kg, po measured for 0.25 to 24 hrs by LC-MS/MS analysis; assay type: ADME, organism-based; set-up: time upper 24 hrs, dose 5 mg/kg, time lower 0.25 hrs, route po; conditions: in vivo; method in brief: as §6
[20] = AUC (0 to infinity) in ICR mouse at 5 mg/kg, po measured for 0.25 to 24 hrs by LC-MS/MS analysis; assay type: ADME, organism-based; set-up: time upper 24 hrs, time lower 0.25 hrs, dose 5 mg/kg, route po; conditions: in vivo; method in brief: as §6
[21] = test system: Staphylococcus aureus; test: Antibacterial activity against Staphylococcus aureus ATCC25923 infected in ICR mouse assessed as reduction in bacterial burden in plasma at 25 mg/kg, ip by colony forming unit assay; assay type: functional, organism-based

Q: For `Cc1cc(Cl)ccc1-c1cccc(COc2ccc(F)c(C(N)=O)c2F)c1`, which MIC [1] is on record?
A: The MIC was 0.125 µg/mL (≈ 0.322 µM).

Q: And the MIC [2]?
A: Its MIC is 0.06 µg/mL (≈ 0.155 µM).

Q: And the MIC [3]?
A: The MIC was > 128 µg/mL.

Q: And the MIC [4]?
A: The MIC was > 128 µg/mL.

Q: And the CC50 at 72 h [5]?
A: The CC50 at 72 h was > 20 µg/mL.

Q: And the “inhibition (INH)” value [6]?
A: Its value is 100%.

Q: What about the Activity [7] of the same molecule?
A: Its Activity is “Active”.

Q: What about the Activity [8] of the same molecule?
A: The Activity was >60 um.

Q: What about the remaining at 5 min [9] of the same molecule?
A: The remaining at 5 min was 73.7%.

Q: And the remaining at 5 min [10]?
A: Its remaining at 5 min is 97.1%.

Q: And the remaining at 0.75 h [11]?
A: The remaining at 0.75 h was 75%.

Q: What about the remaining at 0 min [12] of the same molecule?
A: Its remaining at 0 min is 100%.

Q: And the remaining at 0.25 h [13]?
A: The remaining at 0.25 h was 11.9%.

Q: What about the remaining at 0.5 h [14] of the same molecule?
A: Its remaining at 0.5 h is 1.74%.

Q: What about the remaining at 0.75 h [15] of the same molecule?
A: Its remaining at 0.75 h is 0.46%.

Q: What about the AUC(0-t) [16] of the same molecule?
A: Its AUC(0-t) is 178 ng·h/mL.

Q: And the AUC(0-inf) [17]?
A: Its AUC(0-inf) is 179 ng·h/mL.

Q: And the half-life [18]?
A: The half-life was 2.26 h.

Q: And the Cmax [19]?
A: The Cmax was 429 ng/mL.

Q: What about the AUC(0-inf) [20] of the same molecule?
A: The AUC(0-inf) was 559 ng·h/mL.

Q: What about the Activity [21] of the same molecule?
A: Its Activity is “Active”.
